Screens: PubChem BioAssay, Sanford-Burnham Center for Chemical Genomics
tim10-1 inh – tim10-1 yeast growth inhibition. 330,000 compounds, 2.2% hits. S. cerevisiae tim10-1 ts strain growth, BacTiter-Glo, 24 h. inhibition, % at 20 µM;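 active = inhibition of at least 40%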;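 note: mutant grown at 25 °C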
CHOP UPR activ – activators of apoptotic arm of unfolded protein response (CHOP) | activation, % at 10 µM | AID 449763 | 330,000 compounds, 0.34% hits | CHO-CHOP luciferase reporter, UPR activation, luminescence; percent of tunicamycin response over DMSO baseline;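 active = at 10 µM dose, activation of 40% or more, normalized to positive control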
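assay system = CHO CHOP reporter cells | amount = 500 CHO-CHOP cells per well | buffer or medium = F12 with 10% FBS | incubation = 16-18 h cell attachment, then 6 h compound exposure, 37 °C | detection = luminescence read with Steady-Glo | read-out = percent activation relative to tunicamycin control | controls = tunicamycin high control, DMSO low control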
XBP1 UPR activ – adaptive UPR (XBP1) activation. CHO-XBP1 luciferase reporter, IRE1-XBP1 UPR activation, luminescence; percent of tunicamycin response, DMSO as zero. activation, % at 20 µM. 330,000 compounds, 0.33% hits;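 active = versus positive control, 20 µM dose yields 30% or more activation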
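Assay system: IRE1-XBP1 luciferase reporter CHO line. Input: 1000 cells/well. Buffer or medium: F12 with 10% serum. Doses: 20 µM, 1% DMSO. Times: overnight seeding at 37 °C, 6 h compound treatment at 37 °C. Technique: Steady-Glo luciferase glow luminescence, 10 min after reagent addition.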
tim23-1 inh – tim23-1 yeast growth inhibition; S. cerevisiae tim23-1 growth, BacTiter-Glo luminescence, 24 h; inhibition, % at 20 µM; 330,000 compounds, 1.3% hits; AID 463212;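 active = growth inhibition of the mutant yeast at or above 50%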;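 note: temperature-sensitive mutant grown at 25 °C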
TIM10 inh – inhibits growth of TIM10 yeast strain | 330,000 compounds, 1.4% hits | inhibition, % at 10 µM | S. cerevisiae TIM10 strain growth, BacTiter-Glo luminescence, 24 h | AID 463195;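 active = inhibition of 40% or more at the single tested concentration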;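 note: wild-type TIM10 isogenic control strain grown at permissive 25 °C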
tim10-1 conf – tim10-1 yeast growth inhibition, confirmed. shares compounds with tim10-1 inh. S. cerevisiae tim10-1 ts strain growth, BacTiter-Glo, 24 h. inhibition, % at 20 µM. 7,400 compounds, 56% hits. AID 463213;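 active = inhibition of yeast growth at or above a set limit in either of two repeat tests at 20 µM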;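 note: tim10-1 mutant grown at permissive 25 °C to find synthetic lethal compounds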
A number is an active result; - = inactive; . = not tested or not shown. The list is not random: actives were taken first. Their share in the collection is about 3.9%.

SMILES | tim10-1 inh | CHOP UPR activ | XBP1 UPR activ | tim23-1 inh | TIM10 inh | tim10-1 conf
O=C(N=C1SCC(=O)N1c1ccccc1Cl)c1ccccc1 | 41.9 | - | - | - | - | -
Cc1ccc(-c2csc3ncnc(Nc4ccc(N5CCOCC5)cc4)c23)cc1 | 40 | - | - | - | - | 36
CCOC(=O)c1c(C)[nH]c(C)c1S(=O)(=O)NC(C)Cc1ccco1 (stereo not drawn) | - | - | - | - | - | .
CC(=O)c1cc(NC(=O)c2ccc(Cl)cc2)c(=O)oc1/C=C/N(C)C | 46 | - | - | - | - | -
O=C(COc1cccc(Oc2ccccc2)c1)Nc1ccc(SC(F)F)cc1 | - | - | - | - | - | .
CC(OC(=O)c1ccc([N+](=O)[O-])s1)C(=O)NC1CCCCC1C (stereo not drawn) | 47 | - | - | - | - | 39
CCCCCCCCOC(=O)c1ccc(N)cc1 | 45.3 | - | - | - | - | -
CN(C(=O)c1ccccc1C(=O)OCC(=O)Nc1ccc(OC(F)F)cc1)c1ccccc1 | 42.8 | - | - | - | - | -
COc1cc2[nH]c(C(=O)N3CCC(Cc4ccccc4)CC3)cc2c(OC)c1OC | 44.5 | - | - | - | - | -
NC(=O)c1ccccc1NC(=O)c1cc(S(=O)(=O)N2CCCCC2)ccc1N1CCOCC1 | - | - | - | - | - | .
CC(C)=C(NC(=O)c1ccccc1)C(=O)NCCc1nc2ccccc2[nH]1 | - | - | - | - | - | .
CN(c1ccc(C(=O)Nc2ccc(Cl)cn2)cc1)S(=O)(=O)c1ccccc1 | - | - | - | - | - | .
CCCCOC(=O)c1ccc(O)cc1 | - | - | - | - | - | .
O=C(N/N=C/c1ccc(OC2CSC2)cc1)c1ccccc1 | - | - | - | - | - | .
CC1(C)CC[C@]2(C(=O)O[C@@H]3OC(CO)[C@@H](O)[C@H](O)[C@H]3O)CC[C@]3(C)C(=CCC4[C@@]5(C)CC[C@H](O[C@@H]6OC(C(=O)O)[C@@H](O)[C@H](O)[C@H]6O)C(C)(C)C5CC[C@]43C)[C@@H]2C1 (stereo partly drawn) | 40 | - | - | - | - | -
O=C(Nc1ccc(N2CCCCC2)cc1)c1ccccn1 | 40.9 | - | - | - | - | 30.6
O=C(c1ccccc1)c1sc(N2CCCCCC2)nc1-c1ccccc1 | 43 | - | - | - | - | -
COC(=O)[C@@H](NC(=O)c1ccc2c(c1)S(=O)(=O)c1ccccc1C2=O)C(C)C | - | - | - | - | - | .
COc1ccc2ccccc2c1/C=N/NC(=O)c1ccccc1F | - | - | - | - | - | .
CC(=O)n1cc(/C=N/NC(=O)c2ccc([N+](=O)[O-])cc2)c2ccccc21 | - | - | - | - | - | .
Fc1ccccc1CNc1ccc(Cl)c(Cl)c1 | 61 | - | - | - | - | 69
C/C=C(\C)CN1CCCC(N(C)CCc2ccc(OC)c(OC)c2)C1 (stereo not drawn) | - | - | - | - | - | .
Cn1c(CC(=O)Nc2ccc(F)cc2)nnc1SCC(=O)Nc1nncs1 | - | - | - | - | - | .
Cc1cc(C)c(C#N)c(SCC(=O)N2CCN(Cc3ccccc3)CC2)n1 | - | - | - | - | - | .
CC(C)(C)NC(=S)N/N=C\c1ccc(-c2ccc([N+](=O)[O-])cc2)o1 | 40 | - | - | - | - | 33
SMILES | tim10-1 inh | CHOP UPR activ | XBP1 UPR activ | tim23-1 inh | TIM10 inh | tim10-1 conf
CCC(C(=O)OCC(=O)Nc1cc(Cl)cc(Cl)c1)c1ccccc1 (stereo not drawn) | 40 | - | - | - | - | -
Cc1ccc(-c2csc3ncnc(NCCN4CCOCC4)c23)cc1 | - | - | - | - | - | .
O=C1C=C(NC(=O)Nc2ccc(Cl)c(Cl)c2)CCC1 | 43 | - | - | - | - | 46
CCOC(=O)Nc1ccc2nc(Sc3ccc(Cl)cc3)sc2c1 | 42 | - | - | - | - | 33
COc1cc(CCC(=O)OCc2nnc(-c3ccccc3)o2)cc(OC)c1OC | - | - | - | - | - | .
COc1ccc(-c2cn3c(C)c(C(=O)N4CCc5ccccc5C4)sc3n2)cc1 | 43 | - | - | - | - | 37
O=c1oc(-c2ccc([N+](=O)[O-])cc2)nc2ccccc12 | - | - | - | - | - | .
